Results from different studies.
Lines come from different studies, so protocols differ.

SMILES	cell line	observed	method	time	IC50
CC1=C(O)C(=O)C=C2C1=CC=C1[C@@]2(C)CC[C@@]2(C)[C@@H]3C[C@](C)(C(=O)OCCCN4C(=O)C5C=CC=CC5C4=O)CC[C@]3(C)CC[C@]12C (some centres unmarked)	AGS	cell growth or viability	MTT	48 h	370 nM
Cn1nnc2c(C(=O)N3CCCC3)ncn2c1=O	U-87 MG	cell growth or viability	resazurin	7 days	17000 nM
O=C(c1cc(Cc2n[nH]c(=O)c3ccccc23)ccc1F)N1CCN(C(=O)C2CC2)CC1	SK-OV-3	colony formation			7600 nM
Cn1nnc2c(C(N)=O)ncn2c1=O	IMR-32	cell growth or viability			81600 nM
CC(=O)OCCOC(=O)[C@]1(C)CC[C@]2(C)CC[C@]3(C)C4=CC=C5C(=CC(=O)C(O)=C5C)[C@]4(C)CC[C@@]3(C)[C@@H]2C1	AGS	cell growth or viability	MTT	48 h	430 nM
O=C1NC(=NCc2cccs2)S/C1=C\c1ccc2ncccc2c1	EKVX	cell growth or viability			> 10000 nM
CC1=C(O)C(=O)C=C2C1=CC=C1[C@@]2(C)CC[C@@]2(C)[C@@H]3C[C@](C)(C(=O)OCCCOc4ccccc4)CC[C@]3(C)CC[C@]12C	AGS	cell growth or viability	MTT	48 h	1360 nM
COc1c(C)c(OS(=O)(=O)c2ccc3ccccc3c2)c(C)c(OS(=O)(=O)c2ccc3ccccc3c2)c1C(=O)/C=C/c1ccccc1	KKU-M213	cell growth or viability	SRB	72 h	> 50000 nM
C=CC(=O)Nc1cc(Nc2nccc(-c3cn(C4CC4)c4ccccc34)n2)c(OC)cc1N(C)CCN(C)C	PC-9	cell growth or viability	ATP luminescence	72 h	4.1 nM
COc1ccc(C2=N[C@@H](c3ccc(Cl)cc3)[C@@H](c3ccc(Cl)cc3)N2C(=O)N2CCNC(=O)C2)c(OC(C)C)c1	DU-4475	cell growth or viability	MTS	48 h	4000 nM
CCN1CCN(c2ccc(Nc3cc(N(C)C(=O)Nc4c(Cl)c(OC)cc(OC)c4Cl)ncn3)cc2)CC1	JMSU-1	cell growth or viability	ATP luminescence	96 h	25.9 nM
COc1cc(/C=C2\SC(=O)NC2=O)ccc1OCc1ccc(Cl)cc1Cl	MEF	cell growth or viability	MTT	72 h	8600 nM
CC1=C(O)C(=O)C=C2C1=CC=C1[C@@]2(C)CC[C@@]2(C)[C@@H]3C[C@](C)(C(=O)OCCCCCCO)CC[C@]3(C)CC[C@]12C	AGS	cell growth or viability	MTT	48 h	360 nM
O=c1[nH]cc(S(=O)(=O)Nc2cccc(-c3nnc(-c4cccc(Cl)c4)o3)c2)c(=O)[nH]1	PC-9	cell growth or viability	MTT	24 h	1100 nM
CCN1C(=O)N(c2c(F)c(OC)cc(OC)c2F)Cc2cnc3[nH]c(CN4CCOCC4)cc3c21	JMSU-1	cell growth or viability	ATP luminescence	96 h	8.79 nM
CC(C)[C@H](N)c1nc2cc(-c3ccncc3F)sc2c(=O)[nH]1	SHP77	cell growth or viability	MTT		760 nM
CC1=C(O)C(=O)C=C2C1=CC=C1[C@@]2(C)CC[C@@]2(C)[C@@H]3C[C@](C)(C(=O)OCCCCO)CC[C@]3(C)CC[C@]12C	AGS	cell growth or viability	MTT	48 h	350 nM
CCCCN(CCCC)C(=O)c1ncn2c(=O)n(C)nnc12	U-87 MG	cell growth or viability	resazurin	7 days	27000 nM
COc1ccc(/C=C/C(=O)c2cc(Br)ccc(=O)c2O)cc1	MEF	cell growth or viability	MTT	72 h	6000 nM
CC1=C(O)C(=O)C=C2C1=CC=C1[C@@]2(C)CC[C@@]2(C)[C@@H]3C[C@](C)(C(=O)OCCCCCCCCO)CC[C@]3(C)CC[C@]12C	AGS	cell growth or viability	MTT	48 h	420 nM
